Results as given in the M2OR odorant receptor database.

Key:
Details in all cases: stereoisomer not certain
OR2D2 S148P I163T M202T = system: OR2D2 S148P I163T M202T
Procedure, shortened: (§1)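 Each receptor–molecule pair is labelled responsive or non-responsive (inactive) according to whether the original authors judged the measured signal statistically different from baseline. The data were taken from the main text and supplementary material of published papers and checked for typos and inconsistencies. Assay methods differed by source, with transient luciferase assays in mammalian cell lines being common.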

OR2D3 (Homo sapiens) = OR2D3 (Homo sapiens) (UniProt Q8NGH3)
Procedure, shortened: as §1

OR2D3 R155W = system: OR2D3 R155W
Procedure, shortened: as §1

OR2F1 (Homo sapiens) = OR2F1 (Homo sapiens) (UniProt Q13607)
Procedure, shortened: as §1

OR2F2 (Homo sapiens) = OR2F2 (Homo sapiens) (UniProt O95006)
Procedure, shortened: as §1

OR2G2 L167P R236G = system: OR2G2 L167P R236G
Procedure, shortened: as §1

OR2G3 (Homo sapiens) = OR2G3 (Homo sapiens) (UniProt Q8NGZ4)
Procedure, shortened: as §1

OR2G3 I289V = system: OR2G3 I289V
Procedure, shortened: as §1

OR2G6 (Homo sapiens) = OR2G6 (Homo sapiens) (UniProt Q5TZ20)
Procedure, shortened: as §1

Measured: odorant receptor agonist call;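 further: active if original authors judged signal statistically different from baseline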

OR2F1 (Homo sapiens), sequence (Q13607 whole entry): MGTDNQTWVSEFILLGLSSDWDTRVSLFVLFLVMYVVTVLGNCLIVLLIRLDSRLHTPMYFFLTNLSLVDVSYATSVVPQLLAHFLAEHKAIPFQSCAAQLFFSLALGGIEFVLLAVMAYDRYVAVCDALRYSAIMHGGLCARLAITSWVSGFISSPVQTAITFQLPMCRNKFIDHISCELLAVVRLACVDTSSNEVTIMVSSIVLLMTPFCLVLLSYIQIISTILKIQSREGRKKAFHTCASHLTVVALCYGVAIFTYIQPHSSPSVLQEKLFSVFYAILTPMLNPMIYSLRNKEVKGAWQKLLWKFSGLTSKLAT
OR2G6 (Homo sapiens), sequence (Q5TZ20 whole entry): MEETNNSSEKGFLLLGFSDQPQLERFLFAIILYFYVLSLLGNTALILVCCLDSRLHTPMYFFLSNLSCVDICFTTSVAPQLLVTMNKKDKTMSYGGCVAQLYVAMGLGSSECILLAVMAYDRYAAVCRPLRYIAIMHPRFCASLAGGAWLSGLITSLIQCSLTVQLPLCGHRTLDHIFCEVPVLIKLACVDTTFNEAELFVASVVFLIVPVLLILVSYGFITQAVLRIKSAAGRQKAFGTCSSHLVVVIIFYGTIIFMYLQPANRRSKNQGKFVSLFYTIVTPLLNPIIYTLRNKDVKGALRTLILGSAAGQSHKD
OR2D3 (Homo sapiens), sequence (Q8NGH3 whole entry): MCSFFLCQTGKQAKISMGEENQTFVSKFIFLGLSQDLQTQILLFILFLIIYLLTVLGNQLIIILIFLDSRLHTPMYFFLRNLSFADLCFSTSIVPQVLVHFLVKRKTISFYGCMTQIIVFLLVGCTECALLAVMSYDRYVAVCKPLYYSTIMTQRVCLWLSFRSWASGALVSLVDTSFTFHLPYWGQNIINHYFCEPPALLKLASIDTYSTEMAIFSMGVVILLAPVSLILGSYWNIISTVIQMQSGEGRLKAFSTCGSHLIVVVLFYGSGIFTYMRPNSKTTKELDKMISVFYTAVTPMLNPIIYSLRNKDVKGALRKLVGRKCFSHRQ
OR2G3 (Homo sapiens), sequence (Q8NGZ4 whole entry): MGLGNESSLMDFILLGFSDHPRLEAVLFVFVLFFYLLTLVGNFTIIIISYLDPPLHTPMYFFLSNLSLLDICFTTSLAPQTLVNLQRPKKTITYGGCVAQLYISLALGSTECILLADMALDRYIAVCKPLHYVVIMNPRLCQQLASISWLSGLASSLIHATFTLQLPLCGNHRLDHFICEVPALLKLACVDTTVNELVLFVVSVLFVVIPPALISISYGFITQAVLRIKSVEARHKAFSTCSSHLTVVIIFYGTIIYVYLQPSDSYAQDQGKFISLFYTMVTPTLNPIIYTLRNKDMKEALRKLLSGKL
OR2F2 (Homo sapiens), sequence (O95006 whole entry): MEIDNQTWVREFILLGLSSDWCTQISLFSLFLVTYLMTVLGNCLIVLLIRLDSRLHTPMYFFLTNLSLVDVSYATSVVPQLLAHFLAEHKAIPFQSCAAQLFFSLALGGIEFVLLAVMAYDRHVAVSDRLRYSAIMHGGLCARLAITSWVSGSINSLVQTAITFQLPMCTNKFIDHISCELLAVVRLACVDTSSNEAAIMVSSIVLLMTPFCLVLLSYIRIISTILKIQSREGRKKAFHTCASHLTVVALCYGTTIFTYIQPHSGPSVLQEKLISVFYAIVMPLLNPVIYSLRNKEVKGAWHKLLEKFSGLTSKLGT
OR2G3 I289V, sequence (as listed by the source, stated change not applied): as the sequence (Q8NGZ4 whole entry) above, with I289V counted along it
OR2D3 R155W, sequence (as listed by the source, stated change not applied): as the sequence (Q8NGH3 whole entry) above, with R155W counted along it

C=CCOC(=O)Cc1ccccc1
inactive: all assays above

Cc1c([N+](=O)[O-])c(C)c([N+](=O)[O-])c(C(C)(C)C)c1[N+](=O)[O-]
inactive: OR2D3 (Homo sapiens) | OR2F1 (Homo sapiens) | OR2F2 (Homo sapiens) | OR2G3 (Homo sapiens) | OR2G6 (Homo sapiens)
